Assay results as given in ChEMBL document CHEMBL2412990, “Synthesis and pharmacological evaluation of new N-phenylpiperazine derivatives designed as homologues of the antipsychotic lead compound LASSBio-579” (Eur J Med Chem, 2013).
Calls of active or inactive are those of the source. No cut-off for these calls is given here.

How the values were obtained:
[1] = target: 5-hydroxytryptamine receptor 2A (Rattus norvegicus) (UniProt P14842); test: Antagonist activity at 5HT2A receptor in rat brain cortical membranes assessed as inhibition of [3H]-ketanserin binding to receptor after 15 mins by competition assay in absence of GTP; type: cell membranes
Sequence of 5-hydroxytryptamine receptor 2A (Rattus norvegicus) (P14842 whole entry): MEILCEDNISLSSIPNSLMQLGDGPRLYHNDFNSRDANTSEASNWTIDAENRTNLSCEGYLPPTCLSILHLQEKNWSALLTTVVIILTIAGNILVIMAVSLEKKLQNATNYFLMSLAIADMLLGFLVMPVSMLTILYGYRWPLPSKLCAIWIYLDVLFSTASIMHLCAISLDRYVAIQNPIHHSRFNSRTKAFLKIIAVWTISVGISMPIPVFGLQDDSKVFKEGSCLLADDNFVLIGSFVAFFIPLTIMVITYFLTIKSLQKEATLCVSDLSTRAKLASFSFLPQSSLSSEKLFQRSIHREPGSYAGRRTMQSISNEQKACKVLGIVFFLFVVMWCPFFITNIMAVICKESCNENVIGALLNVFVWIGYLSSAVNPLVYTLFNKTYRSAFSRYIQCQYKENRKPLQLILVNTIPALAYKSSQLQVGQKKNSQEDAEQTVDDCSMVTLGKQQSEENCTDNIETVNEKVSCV
Method in brief: (§1)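 Rat cortical membranes, 150 µg protein, with 1 nM [3H]-ketanserin and 100 nM prazosin in 50 mM Tris-HCl pH 7.4, 37 °C, 15 min. Non-specific binding was defined with ketanserin. For the GTP shift, paired competition curves were run without and with guanylyl nucleotide (0.1 mM Gpp(NH)p or 1 mM GTP).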

[2] = target: 5-hydroxytryptamine receptor 2A (Rattus norvegicus) (UniProt P14842); test: Antagonist activity at 5HT2A receptor in rat brain cortical membranes assessed as inhibition of [3H]-ketanserin binding to receptor after 15 mins by competition assay in presence of GTP; type: cell membranes; method in brief: as §1
Mus musculus [3] = test: Antipsychotic activity in CF1 mouse assessed as prevention of apomorphine-induced climbing behaviour at 15 mg/kg, po administered 30 mins prior apomorphine challenge measured 5 to 30 mins post challenge; type: functional, organism-based; design: dose 15 mg/kg
Method in brief: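 Male CF1 mice (25-35 g), given the drug orally (10 ml/kg, fasted 2 h) and then kept in metal-bar cages for 30 min. Apomorphine 4 mg/kg was then given s.c. Climbing was scored 0-4 for 1 min at 5, 10, 15, 20, 25 and 30 min, and the scores were summed per animal as a climbing index. n = 8-9. One-way ANOVA with Student-Newman-Keuls post hoc test.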

Mus musculus [4] = test: Antipsychotic activity in CF1 mouse assessed as prevention of ketamine-induced hyperlocomotion at 1 mg/kg, po administered 30 mins prior ketamine challenge measured for 20 mins post challenge; type: functional, organism-based; design: dose 1 mg/kg
Method in brief: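 Male CF1 mice, dosed orally (10 ml/kg, fasted 2 h) and placed at the centre of the apparatus in a dimly lit room. Ketamine 10 mg/kg was given s.c. 30 min later. A blinded observer counted square crossings over 20 min. n = 7-8. One-way ANOVA with Student-Newman-Keuls post hoc test.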

[5] = target: T1, 5-hydroxytryptamine receptor 1A (Rattus norvegicus) (UniProt P19327); test: Antagonist activity at 5HT1A receptor in rat brain hippocampal membranes assessed as inhibition of [3H]-8-OH-DPAT binding to receptor after 15 mins by competition assay in absence of GTP; type: cell membranes
T1 sequence (whole entry): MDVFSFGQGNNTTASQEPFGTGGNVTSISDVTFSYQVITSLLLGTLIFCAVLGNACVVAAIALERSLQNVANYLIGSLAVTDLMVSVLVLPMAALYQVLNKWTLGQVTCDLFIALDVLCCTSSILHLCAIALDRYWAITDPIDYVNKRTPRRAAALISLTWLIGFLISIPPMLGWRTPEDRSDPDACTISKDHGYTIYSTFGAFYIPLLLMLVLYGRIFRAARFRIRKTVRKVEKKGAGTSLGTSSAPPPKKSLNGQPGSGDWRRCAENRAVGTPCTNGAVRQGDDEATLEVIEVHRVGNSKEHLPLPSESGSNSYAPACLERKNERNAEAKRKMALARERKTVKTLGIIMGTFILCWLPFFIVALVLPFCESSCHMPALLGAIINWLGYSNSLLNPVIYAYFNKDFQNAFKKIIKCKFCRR
Method in brief: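 Hippocampal membranes, 40 µg protein, incubated with 1 nM [3H]-8-OH-DPAT at 37 °C for 15 min under yellow light. Buffer was 50 mM Tris-HCl pH 7.4 with 1 mM CaCl2, 1 mM MnCl2 and pargyline. Non-specific binding was defined with 5-HT. Filters were soaked in 0.5% polyethyleneimine. IC50 came from nonlinear regression fitted with one or two sites. Ki by Cheng-Prusoff, using Kd from saturation experiments.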

[6] = target: T1, 5-hydroxytryptamine receptor 1A (Rattus norvegicus); test: Antagonist activity at 5HT1A receptor in rat brain hippocampal membranes assessed as inhibition of [3H]-8-OH-DPAT binding to receptor after 15 mins by competition assay in presence of GTP; type: cell membranes
Mus musculus [7] = test: Antipsychotic activity in CF1 mouse assessed as prevention of apomorphine-induced climbing behaviour at 0.5 mg/kg, po administered 30 mins prior apomorphine challenge measured 5 to 30 mins post challenge; type: functional, organism-based; design: dose 0.5 mg/kg
Method in brief: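 Reference drug given orally to mice fasted 2 h. Apomorphine 4 mg/kg s.c. was given 30 min later. Climbing was scored 0–4 at 5-min intervals up to 30 min and summed as the climbing index. n = 8–9. Analysed by one-way ANOVA with Newman-Keuls post hoc test.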

Mus musculus [8] = test: Antipsychotic activity in CF1 mouse assessed as prevention of ketamine-induced hyperlocomotion at 0.01 mg/kg, po administered 30 mins prior ketamine challenge measured for 20 mins post challenge; type: functional, organism-based; design: dose 0.01 mg/kg
Method in brief: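 Mice were pretreated (reference drug orally after 2 h fast; test compound i.p.) and placed in the arena centre. Ketamine 10 mg/kg s.c. was given 30 min later. A blinded observer counted total square crossings over 20 min in a dimly lit room. n = 7–8. Analysed by one-way ANOVA with Newman-Keuls post hoc test.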

O=C(c1ccc(F)cc1)C1CCN(CCn2c(=O)[nH]c3ccccc3c2=O)CC1
inhibition [1]: Active
inhibition [2]: Active

CN1CCN(C2=Nc3cc(Cl)ccc3Nc3ccccc32)CC1
Activity (Mus musculus [3]): Active
Activity (Mus musculus [4]): Active

COc1ccccc1N1CCN(CCN(C(=O)c2ccc(F)cc2)c2ccccn2)CC1
inhibition [5]: Active
inhibition [6]: Active

O=C(CCCN1CCC(O)(c2ccc(Cl)cc2)CC1)c1ccc(F)cc1
Activity (Mus musculus [7]): Active
Activity (Mus musculus [8]): inactive
